Data: ChEMBL document CHEMBL1121948, “Alkylation of the prosthetic heme in cytochrome P-450 during oxidative metabolism of the sedative-hypnotic ethchlorvynol” (1982)

Legend:
Format in all cases: functional
Rattus norvegicus [1] = species on record: Rattus norvegicus; experiment: Heme loss from phenobarbital pretreated rats was measured in the presence of oxygen and NADPH after 20 min
Summary of the method: (§1)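 This was a separate 20-min experiment using the standard microsomal mix at 37 °C: phenobarbital-induced rat microsomes at 1 mg/mL, 1 mM ethchlorvynol, 1 mM NADPH, EDTA and KCl in phosphate buffer pH 7.4. P-450 loss was measured spectroscopically and heme loss by the pyridine hemochromogen assay, both expressed in nmol. Values are the mean ± SD of three determinations.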

Rattus norvegicus [2] = species on record: Rattus norvegicus; experiment: Cytochrome P-450 loss from phenobarbital pretreated rats was measured in the presence of oxygen and NADPH after 20 min; summary of the method: as §1
Rattus norvegicus [3] = species on record: Rattus norvegicus; experiment: Percentage cytochrome P-450 loss from phenobarbital pretreated rats was measured in the presence of the oxygen after 20 min
Rattus norvegicus [4] = species on record: Rattus norvegicus; experiment: Percentage cytochrome P-450 loss from phenobarbital pretreated rats was measured in the presence of oxygen and NADPH after 30 min
Summary of the method: (§2)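 Liver microsomes from phenobarbital-pretreated male Sprague-Dawley rats (1 mg/mL protein) were incubated at 37 °C with 1 mM ethchlorvynol, 1 mM NADPH, 1.5 mM EDTA and 150 mM KCl in […], pH 7.4, under air. The reaction was started with NADPH. Cytochrome P-450 loss was measured spectroscopically. Values are the mean ± SD of three determinations.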

Rattus norvegicus [5] = species on record: Rattus norvegicus; experiment: Percentage cytochrome P-450 loss from phenobarbital pretreated rats was measured in the presence of the NADPH after 20 min; Not detectable
Rattus norvegicus [6] = species on record: Rattus norvegicus; experiment: Percentage cytochrome P-450 loss from phenobarbital pretreated rats was measured in the presence of oxygen and NADPH after 20 min; summary of the method: as §2
Rattus norvegicus [7] = species on record: Rattus norvegicus; experiment: Percentage cytochrome P-450 loss from phenobarbital pretreated rats was measured in the presence of the Ethchlorvynol after 20 min; Not detectable
Rattus norvegicus [8] = species on record: Rattus norvegicus; experiment: Percentage cytochrome P-450 loss from phenobarbital pretreated rats was measured in the presence of the NADPH after 10 min; Not detectable
Rattus norvegicus [9] = species on record: Rattus norvegicus; experiment: Percentage cytochrome P-450 loss from phenobarbital pretreated rats was measured in the presence of the NADPH after 30 min; Not detectable
Rattus norvegicus [10] = species on record: Rattus norvegicus; experiment: Percentage cytochrome P-450 loss from phenobarbital pretreated rats was measured in the presence of the Ethchlorvynol after 30 min; Not detectable
Rattus norvegicus [11] = species on record: Rattus norvegicus; experiment: Percentage cytochrome P-450 loss from phenobarbital pretreated rats was measured in the presence of oxygen and NADPH after 10 min; summary of the method: as §2
Rattus norvegicus [12] = species on record: Rattus norvegicus; experiment: Percentage cytochrome P-450 loss from phenobarbital pretreated rats was measured in the presence of the Ethchlorvynol after 10 min; Not detectable

C#CC(O)(/C=C/Cl)CC (configuration not stated) [ETHCHLORVYNOL]
Heme loss (Rattus norvegicus [1]): 0.32 nM
P-450 loss (Rattus norvegicus [2]): 0.52 nM
Cytochrome loss (Rattus norvegicus [3]): 4%
Cytochrome loss (Rattus norvegicus [4]): 38%
Cytochrome loss (Rattus norvegicus [5]): Not detectable
Cytochrome loss (Rattus norvegicus [6]): 35%
Cytochrome loss (Rattus norvegicus [7]): Not detectable
Cytochrome loss (Rattus norvegicus [8]): Not detectable
Cytochrome loss (Rattus norvegicus [9]): Not detectable
Cytochrome loss (Rattus norvegicus [10]): Not detectable
Cytochrome loss (Rattus norvegicus [11]): 30%
Cytochrome loss (Rattus norvegicus [12]): Not detectable
